An excerpt weighted towards active compounds, which were near 9.4% of everything screened.
T cruzi repl: inhibitors of intracellular T. cruzi growth, primary screen, luminescence, NIH3T3 host cells | T. cruzi beta-gal in NIH3T3, 90 h | inhibition, % (concentration not given with the values) | 300,000 tested, 1.4% active | AID 1885, 2009;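 active = mean inhibition across valid replicates above about 55%, limit read from the data; inconclusive = mean below that limit but half or more replicates reach it; inactive = mean below it, under half of replicates reach it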;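 note: signal also drops with host cell toxicity which is not excluded here; 0% = plate median of DMSO wells and 100% = zero luminescence signal; higher percent means less beta-gal luminescence so fewer parasites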
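System – NIH/3T3 host cells with β-galactosidase reporter T. cruzi · Doses – single 50 nL compound addition per well in DMSO · Reagent – 5000 T. cruzi trypomastigotes/well · Medium – Low-serum DMEM with 2% FBS · Timing – ≥90 h infection period, 3 h prior cell attachment · Evaluation – parasite load inhibition, % · Technique – GalScreen luminescence, 60 min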
CSC inhib: cancer stem cell viability inhibitors, primary screen, luminescence; inhibition, % at 7.5 µM; cancer stem cell-like cells viability; 300,000 tested, 1.1% active; in the data active = inhibition above about 75%; inconclusive = no clear call, values can overlap the other calls; tested in HMLE shEcad cells
L major viab: Leishmania major promastigote growth inhibition, primary screen | Leishmania major promastigotes, resazurin fluorescence viability | inhibition, % at 10 µM | 200,000 tested, 9% active | AID 1063, 2008; in the data active = inhibition above about 50%;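 note: promastigotes grown with compound for 44 hours at 28 °C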
SKKanGAS inh: S. pyogenes SKKanGAS growth inhibitors in kanamycin, primary screen, streptokinase expression inhibitor project, SKKanGAS strain, BacTiter-Glo luminescence. 6 h. inhibition, % at 7.5 µM. 300,000 tested, 1.3% active;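 active = mean replicate score, as percent of positive control median, at least 50; inconclusive = mean below 50 but one replicate at or above 50; inactive = mean and every replicate below 50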;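 note: strain carries kanamycin resistance gene driven by streptokinase promoter and grows in 40 µg/ml kanamycin; loss of luminescence reflects streptokinase promoter inhibition or plain growth inhibition; 0% = median of DMSO wells and 100% = positive control at its reference dose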
Beta cell apopt: inhibitors of cytokine-induced beta cell apoptosis, primary screen, luminescence; INS-1E cytokine-induced death, ATP luminescence, 48 h; percent of positive-control rescue, neutral wells zero; AID 435005, 2010; protection from apoptosis, % (concentration not given with the values); 300,000 tested, 0.8% active;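 active = Every replicate reaches about 75%, or at least half do and their mean reaches it too, limit read from the data; inconclusive = At least half of replicates reach the limit but their mean does not; inactive = Under half of replicates reach the limit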;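 note: 0% = cytokine-treated negative control wells and 100% = positive control rescue; higher means more ATP so stronger rescue from cytokine killing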
Mdm2-MdmX inh: inhibitors of human Mdm2-MdmX association, primary screen, cell-based, luminescence, split luciferase, SaOS-2, uHTS. Protein Mdm4 (Homo sapiens) + E3 ubiquitin-protein ligase Mdm2 (Homo sapiens), …. SaOS-2 split-luciferase Mdm2/MdmX complementation. inhibition, % at 8 µM. 330,000 tested, 3% active;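 active = inhibition of at least 50% at 8 µM in the primary screen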
Target sequence (O15151 whole entry, looked up): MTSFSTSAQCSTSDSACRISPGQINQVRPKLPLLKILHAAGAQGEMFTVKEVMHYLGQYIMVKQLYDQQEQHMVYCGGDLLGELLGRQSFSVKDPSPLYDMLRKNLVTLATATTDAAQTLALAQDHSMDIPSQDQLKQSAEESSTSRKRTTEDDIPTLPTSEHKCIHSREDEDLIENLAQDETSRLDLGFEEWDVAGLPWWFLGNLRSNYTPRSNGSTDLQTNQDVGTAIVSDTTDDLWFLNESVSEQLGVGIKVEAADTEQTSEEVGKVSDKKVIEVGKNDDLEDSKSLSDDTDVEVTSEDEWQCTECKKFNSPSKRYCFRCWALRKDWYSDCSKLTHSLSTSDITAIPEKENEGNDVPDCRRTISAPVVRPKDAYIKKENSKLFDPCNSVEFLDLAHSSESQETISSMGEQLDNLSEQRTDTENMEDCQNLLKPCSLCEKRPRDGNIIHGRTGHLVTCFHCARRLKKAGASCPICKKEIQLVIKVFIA
Target sequence (Q00987 whole entry, looked up): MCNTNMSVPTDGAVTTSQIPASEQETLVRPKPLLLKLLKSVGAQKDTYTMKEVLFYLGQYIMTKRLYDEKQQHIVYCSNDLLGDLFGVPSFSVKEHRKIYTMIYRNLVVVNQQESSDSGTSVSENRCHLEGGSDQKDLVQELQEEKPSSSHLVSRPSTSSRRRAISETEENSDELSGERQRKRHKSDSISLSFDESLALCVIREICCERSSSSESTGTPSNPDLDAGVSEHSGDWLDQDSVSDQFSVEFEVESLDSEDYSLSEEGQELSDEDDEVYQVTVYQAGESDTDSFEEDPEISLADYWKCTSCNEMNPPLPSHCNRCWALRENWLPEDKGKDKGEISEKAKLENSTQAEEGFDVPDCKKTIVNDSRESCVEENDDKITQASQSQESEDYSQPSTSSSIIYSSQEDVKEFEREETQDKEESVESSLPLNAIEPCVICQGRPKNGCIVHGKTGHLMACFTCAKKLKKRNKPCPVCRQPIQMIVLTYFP
An asterisk follows results filed as active; ? = inconclusive; nt = not tested or not shown.

SMILES | T cruzi repl | CSC inhib | L major viab | SKKanGAS inh | Beta cell apopt | Mdm2-MdmX inh
Cc1ncc(CN2CCC(CO)(Cc3ccccc3)CC2)s1 | 28.9 | -3.8 | 89.1* | -6.6 | -2.1 | 3.4
CCc1ccc(C(=O)NNC(=O)OC)cc1 | -13.6 | -9.9 | 0.9 | -2.7 | -3.6 | 13.9
CCCn1c(=NC(=O)CS(=O)(=O)c2ccccc2)sc2cc(S(C)(=O)=O)ccc21 | 11.5 | 0.4 | nt | 3.9 | 6.3 | 16.3
O=S(=O)(Cc1ccccc1Cl)N1CCN(Cc2ccc3c(c2)OCO3)CC1 | 20.3 | nt | 96.1* | -2.8 | nt | 3.2
O=C(O)c1ccc(-n2nnnc2SCc2ccccc2Br)cc1 | -6.9 | 6.7 | nt | -1.7 | -3.2 | -9.6
CCc1ccc(-c2nn(-c3ccccc3)cc2C2SCC(=O)N2Cc2ccco2)cc1 (stereo unspecified) | 44.9 | 24.5 | 98.1* | 18.2 | -4.3 | 6.5
CC(=O)Nc1cccc(NC(=O)c2ccccc2OCc2c(C)noc2C)c1 | -3.1 | -11.5 | nt | -6.8 | nt | 17.0
COc1cc([N+](=O)[O-])cc(/C=N/NC(=O)c2cc(-c3ccccc3)nc3ccccc23)c1O | 10.7 | 56.2 | nt | 95.0* | 79.0* | 35.4
O=C(CCN1C(=O)/C(=C/c2ccccc2)SC1=S)NNC(=O)c1ccncc1 | 5.0 | -3.9 | 2.1 | -8.6 | nt | -33.7
CCOc1cc(-c2cc(-c3ccc(C)cc3)nc(N)c2C#N)ccc1O | 17.5 | 6.3 | 1.1 | 15.3 | 7.4 | 35.8
O=C(Cc1cccs1)N/N=C/c1ccco1 | -18.2 | -7.3 | -4.5 | 76.9* | 1.1 | -7.3
c1csc(C(c2nnnn2C2CCCC2)N2CCOCC2)c1 (stereo unspecified) | -13.2 | 0.9 | -1.1 | -3.2 | -6.7 | 36.5
CCN1CCN(c2ccc(S(=O)(=O)N3CCOCC3)cc2NC(=O)CCC(C)C)CC1 | 55.8* | -12.0 | nt | -12.6 | -8.6 | 9.8
S=c1[nH]nc(C2CCCCC2)n1/N=C/c1ccccc1Cl | -1.5 | nt | nt | 18.1 | nt | 8.6
O=C(c1cc(F)c(F)cc1Cl)N1CCCc2ccccc21 | 2.5 | 18.3 | nt | -10.4 | -0.3 | 5.4
O=C(O)c1ccc(OCc2cn3ccccc3n2)cc1 | -21.4 | -3.2 | nt | 0.2 | -5.9 | 20.7
CCN1CCN(c2ccc(S(=O)(=O)N3CCOCC3)cc2NC(=O)COc2ccc(F)cc2Cl)CC1 | 57.0* | 3.7 | nt | 7.9 | nt | 14.2
CCC(C)CCN1C(Nc2ccccc2)=NC[C@@H]1C (stereo partly specified) | -7.3 | -1.6 | nt | 5.3 | 1.0 | 5.3
COc1ccc(CCNC(=O)c2cc(C(=O)c3cc(C)ccc3O)cn(CCc3ccc(OC)cc3)c2=O)cc1 | 32.3 | 43.4 | 95.6* | 9.9 | 22.2 | 16.6
COc1ccc(CCNC(=O)c2cc(C(=O)c3cc(Cl)ccc3O)cn(CCc3ccc(OC)cc3)c2=O)cc1 | ? | -12.3 | 99.5* | 19.3 | 25.1 | 33.0
O=C(CCS(=O)(=O)c1ccccc1)N(CCCN1CCOCC1)c1nc2ccc(F)cc2s1 | 63.0* | 61.6 | nt | -4.1 | 10.6 | 44.7
CC1CCN(C(=S)c2cn(Cc3cccc(F)c3)c3ccccc23)CC1 | 29.7 | 30.7 | 66.9* | 0.5 | 7.6 | 22.4
Cc1cc(C)nc(N/N=C/C=C/c2ccccc2)n1 | -6.0 | -23.0 | -2.8 | -1.4 | -1.0 | -15.0
Cc1ccc(-c2nnc(SCC(=O)NC3CCS(=O)(=O)C3)nc2-c2ccc(C)cc2)cc1 (stereo unspecified) | 21.7 | -11.5 | 77.8* | -6.1 | 2.3 | -6.5
Cc1ccc(-c2nnc(SCC(=O)N3CCOCC3)nc2-c2ccc(C)cc2)cc1 | 19.2 | nt | 98.5* | -0.3 | 6.3 | -1.8
SMILES | T cruzi repl | CSC inhib | L major viab | SKKanGAS inh | Beta cell apopt | Mdm2-MdmX inh
CCN1CCCC1CNc1ccc(S(C)(=O)=O)cc1[N+](=O)[O-] (stereo unspecified) | 39.7 | -3.9 | nt | -2.0 | -0.3 | 4.6
CCN(CC)CCC(=O)Nc1cccc2c1C(=O)c1ccccc1C2=O | 55.8* | 24.7 | nt | 5.4 | 98.0* | 46.1
O=C(NNC(=O)c1cc(-c2ccncc2)nc2ccccc12)c1ccccc1O | -13.0 | 40.1 | nt | 6.3 | 24.3 | 38.2
Cc1ccc2c(c1)sc[n+]2Cc1ccccc1 | 54.6* | -3.4 | -0.7 | -21.4 | -6.4 | -97.3
COc1ccc(S(=O)(=O)N2CCN(C(=O)C3CCCO3)CC2)cc1 (stereo unspecified) | -5.0 | 0.8 | nt | 10.7 | -2.7 | 4.5
CCn1c(C(=O)N2CCc3ccccc3C2)cc2oc3ccccc3c21 | 4.5 | 20.7 | -4.7 | ? | -10.4 | -16.8
Cc1c(CN2CCC(CO)(Cc3ccccc3)CC2)c2ccccc2n1C | 57.4* | 9.5 | 40.1 | -4.8 | -2.2 | 23.8
COc1cccc(C(=O)N/N=C(/CCC(=O)O)c2ccccc2)c1 | -17.0 | -9.0 | 40.6 | 1.4 | -1.6 | -43.6
O=C(NCc1cc2ccccc2[nH]1)c1ccccc1F | -9.6 | 4.8 | nt | 0.8 | 4.2 | 6.6
Cc1cc(C(=O)N/N=C/c2cccc([N+](=O)[O-])c2)c2ccccc2n1 | -9.7 | -1.1 | 11.6 | 0.2 | -1.8 | 0.4
Cc1cccc(-c2nc3cc(NC(=O)C4CCCO4)ccc3o2)c1 (stereo unspecified) | 11.4 | 20.2 | 74.9* | 19.8 | -2.4 | nt
COc1ccc(NS(=O)(=O)c2cccc(C(=O)NC3CCN(Cc4ccccc4)CC3)c2)cc1 | 63.1* | 15.9 | nt | -1.9 | 14.3 | 32.7
COc1ccc(COc2ccccc2C(=O)NCc2ccccc2)cc1F | 19.0 | 11.5 | 6.5 | 10.2 | nt | 9.2
CCn1c(COc2cccc3cccnc23)nnc1SC(F)F | -1.0 | -2.2 | 82.5* | 1.4 | -1.5 | -17.1
CCOC(=O)[C@@H]1[C@H]2COc3ccc(Br)cc3[C@H]2N2C(=O)N(c3ccc(Cl)cc3)C(=O)[C@]12C | nt | 7.1 | nt | nt | -5.2 | 10.7
Cn1cccc1/C=C1\CC(C(C)(C)C)C/C(=C\c2cccn2C)C1=O (stereo unspecified) | 37.8 | 42.6 | 87.2* | 9.6 | -5.0 | 16.7
S=C(Nc1ccc(Nc2ccccc2)cc1)Nc1ccccn1 | 25.2 | 6.9 | 46.9 | 66.0* | 86.2* | 16.4
OCC[C@H]1C[C@H](O)[C@@H](O)[C@@]2(Cc3ccccc3O2)O1 | nt | -0.7 | nt | nt | 7.7 | -4.9
COc1ccc(Cl)cc1S(=O)(=O)N1CCN(Cc2ccc3c(c2)OCO3)CC1 | 14.6 | -3.6 | 72.5* | nt | -14.6 | -8.3
CCOc1ccc(-c2nn(-c3ccccc3)cc2/C=C(\C#N)S(=O)(=O)c2ccccc2)cc1C | -6.8 | 8.2 | 64.0* | -7.3 | 3.4 | 41.0
N#Cc1c(N2CCOCC2)nc(N2CCCCC2)c2c1CCN(C1CCCCC1)C2 | 70.7* | 2.2 | 23.3 | 1.9 | 5.2 | 7.2
CCCCCCCCC(=O)NNC(=O)c1c(O)c2ccccc2n(CCC)c1=O | 2.8 | -6.0 | -12.1 | 116.7* | -0.9 | -12.6
CCc1c(C)nc2ncnn2c1NCCc1ccc(OC)cc1 | -37.3 | 47.2 | 15.8 | 14.7 | 97.2* | 29.6
O=C(CCN1C(=O)/C(=C\c2ccccc2F)SC1=S)Nc1ccc(C(=O)O)c(O)c1 | -6.3 | -5.5 | nt | 7.7 | 2.8 | 5.1

Screening data from PubChem.
